The values below come from PubChem BioAssay.

The nature of experiment [1]: inhibitors of TNFa-induced NFkB p65 translocation, primary screen, imaging, HUVEC, MLSMR starter and 10KST1 sets (AID 438;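 active = inhibition above 20% together with a positive visual image hit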;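 also: compound added about 3h40 before a 20 min TNFalpha stimulation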;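 as to inhibition: signal is the nuclear over cytoplasmic p65 intensity ratio per well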). Conditions: HUVEC TNFa-induced p65 nuclear translocation; cell count: measured here: nuclei count (cytotoxicity indicator), at 2.08 µM; inhibition: at 2 µM, stronger effect = higher value, 0% TNFa-plus-vehicle, 100% no-TNFa wells.
A short description of experiment [2]: inhibitors of mutant huntingtin aggregation, primary screen, imaging, exon1htt(103Q)mCFP cells, high-content imaging (AID 483;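 active = visual image review flags a hit and inhibition of aggregation exceeds 20%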;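 also: compound exposure lasted 3 days before fixation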;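 as to nuclei count: percent of the per-plate median nuclei count of sample wells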). The following applies: exon1htt(103Q)mCFP cell line, aggregate imaging, at 2 µM; inhibition of aggregation: stronger effect = higher value; nuclei count: measured here: cell count, toxicity.
A short description of experiment [3]: inhibitors of E-selectin induction by TNFa, primary screen, imaging, HUVEC, immunofluorescence, MLSMR starter and 10KST1 sets (AID 487;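 active = visually confirmed hit in the image check and inhibition above 20%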;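 as to inhibition: signal is fraction of cell area covered by stained E-selectin grains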;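 as to nuclei count: 100% = median nuclei count of all wells on the same plate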). Conditions: HUVEC TNFalpha-induced E-selectin immunofluorescence imaging, at 2 µM; inhibition: stronger effect = higher value; nuclei count: measured here: cell number, toxicity.
In experiment [4] the target is Voltage-gated potassium channel subunit beta-2 (Rattus norvegicus) (UniProt P62483). Nature of the experiment: KvBeta enzyme negative modulators, primary screen, biochemical, NADPH fluorescence (AID 622;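 active = fluorescence slope higher than the sample average by over 3 SD, cut at about -0.22 in these data, passing the limit was not always enough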;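 also: slope of raw intensity against log time taken from 70 to 1610 s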). The following applies: recombinant KvBeta, 4-cyanobenzaldehyde reduction, at 10 µM, stronger effect = higher value.
Voltage-gated potassium channel subunit beta-2 (Rattus norvegicus), sequence (P62483 whole entry, looked up): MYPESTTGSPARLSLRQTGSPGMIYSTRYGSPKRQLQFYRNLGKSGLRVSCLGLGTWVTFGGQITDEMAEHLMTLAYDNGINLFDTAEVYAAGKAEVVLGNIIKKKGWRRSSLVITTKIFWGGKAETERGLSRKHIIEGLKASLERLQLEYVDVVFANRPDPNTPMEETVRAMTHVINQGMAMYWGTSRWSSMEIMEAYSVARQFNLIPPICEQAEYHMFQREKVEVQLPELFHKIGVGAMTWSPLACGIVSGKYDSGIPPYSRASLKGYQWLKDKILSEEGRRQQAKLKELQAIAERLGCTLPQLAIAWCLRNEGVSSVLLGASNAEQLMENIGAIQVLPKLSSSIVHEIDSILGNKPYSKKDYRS
For experiment [5] the target is unchanged. In words: KvBeta positive modulators, primary screen, biochemical, NADPH fluorescence (AID 623;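 active = NADPH fluorescence slope more negative than the mean of all samples by about 3 SD, 99.7% confidence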;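 also: fluorescence intensity change per second fitted from 20 to 320 s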). The following applies: Recombinant KvBeta, NADPH fluorescence decrease slope, 10 min; at 10 µM; stronger effect = lower value.
Experiment [6] concerns the target Muscarinic acetylcholine receptor M4 (Homo sapiens) (UniProt P08173). Nature of the experiment: compounds altering M4/GIRK thallium flux, either direction, primary screen, M4 allosteric agonist project, cell-based, HEK293 M4/GIRK, BTC-AM (AID 625).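 Also: thallium influx through GIRK channels coupled to M4 in HEK293 cells with BTC-AM dye.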 The following applies: at 10 µM, actives lie on both sides. In outline:
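Material: M4/GIRK1/GIRK2 stable HEK293 cell line. Medium: pH 7.3 thallium assay buffer. Dosing: single compound concentration, 10 µM final. Schedule: 1 h dye loading, 2 min kinetic read. Measured by: kinetic fluorescence with BTC-AM dye. Read-out: post-addition slope, 15–24 s, of baseline-normalized fluorescence. Benchmarks: carbachol and DMSO controls.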

Experiment [7] can be described thus: inhibitors of Sendai virus-induced IRF3 signaling, primary screen, TLR/RLR signaling modifier project, cell-based, Sendai virus stimulus, luciferase, 10K MLSCN set (AID 602276;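 active = inhibition at or above 50% at 10 µM; inactive = inhibition below 50%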;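 also: firefly luciferase from ISG56 promoter only with Renilla not read in this screen; 0% = Sendai virus plus DMSO and 100% = medium plus DMSO without virus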). Conditions: HEK293 RL24 IRF3 luciferase reporter, at 10 µM, stronger effect = higher value.
Experiment [8] can be described thus: inhibitors of poly I:C-induced TLR3 signaling, primary screen, cell-based, poly I:C stimulus, luciferase, 10K MLSCN set (AID 602277;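 active = inhibition of the reporter signal at or above 50%; inactive = inhibition below 50%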). Conditions: HEK293-TLR3 RL24 IRF3 luciferase reporter, at 10 µM, stronger effect = higher value. For orientation: Reporter assays use an easily measured gene product as a stand-in for the process of interest.

The source made the active and inactive calls.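 The calls were made as follows, unless noted: active = fluorescence slope after compound addition differing from the mean of all tested samples at 99.7% confidence, mostly higher but some lower; inactive = the rest.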

Muscarinic acetylcholine receptor M4 (Homo sapiens), sequence (P08173 whole entry, looked up): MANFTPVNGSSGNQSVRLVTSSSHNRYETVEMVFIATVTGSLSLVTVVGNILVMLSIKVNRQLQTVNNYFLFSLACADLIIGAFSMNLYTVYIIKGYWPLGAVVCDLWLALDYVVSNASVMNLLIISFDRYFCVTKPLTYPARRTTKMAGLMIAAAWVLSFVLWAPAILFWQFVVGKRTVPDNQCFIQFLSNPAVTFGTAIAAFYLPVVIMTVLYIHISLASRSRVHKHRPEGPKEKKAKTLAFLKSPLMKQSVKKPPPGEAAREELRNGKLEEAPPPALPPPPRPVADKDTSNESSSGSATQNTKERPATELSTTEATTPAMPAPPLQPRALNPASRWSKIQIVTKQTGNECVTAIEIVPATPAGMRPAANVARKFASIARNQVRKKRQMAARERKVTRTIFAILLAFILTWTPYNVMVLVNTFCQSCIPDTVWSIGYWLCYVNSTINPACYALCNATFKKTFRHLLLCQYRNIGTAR

Turning to `Cc1oc2c(CN3CCCC3)c(O)ccc2c(=O)c1-c1ccccc1`, the cell count in experiment [1] amounted to 243. In addition, the inhibition (in general, the relative decrease from the control value, in per cent) in experiment [1] was 3.8% (inactive); in experiment [3] it was -46% (inactive); in experiment [7] it was 14% (inactive); in experiment [8], 24.5% (inactive). The inhibition of aggregation in experiment [2] was 6.5% (inactive). Also, the nuclei count was 96.3% in experiment [2] and 97.7% in experiment [3]. Moreover, the fluorescence slope is -0.0276 (active) in experiment [4] and 0.00581 (inactive) in experiment [6]. For the same molecule, the NADPH fluorescence slope in experiment [5] is 8.9e-06 (inactive).
For the molecule `COC(=O)c1ccccc1NC(=O)Cn1c(-c2nonc2N)nc2ccccc21`, the cell count in experiment [1] was determined as 363. For the same molecule, the inhibition in experiment [1] is 5.8% (inactive); in experiment [3] it was -162% (inactive); in experiment [7] it was 47.8% (inactive); in experiment [8], 30% (inactive). Further, the inhibition of aggregation in experiment [2] was -2.5% (inactive). For the same molecule, the results for the nuclei count in experiment [2] and in experiment [3] were 1.9% and 102%, respectively. Besides, the figures for the fluorescence slope in experiment [4] and in experiment [6] were -0.537 (inactive) and 0.00504 (inactive), respectively. Besides, in experiment [5], the NADPH fluorescence slope was -5.1e-05 (inactive).
With `Cc1cc(NC(=O)c2cc(-c3ccco3)on2)n(-c2ccccc2)n1`, the cell count in experiment [1] is 326. Also, the inhibition in experiment [1] was 6.8% (inactive); in experiment [3], -56.3% (inactive); in experiment [7] it was 17.5% (inactive); in experiment [8] it was 12.9% (inactive). Moreover, the inhibition of aggregation in experiment [2] was 6.4% (inactive). In addition, the nuclei count turned out to be 105% in experiment [2] and 121% in experiment [3]. Also, the values for the fluorescence slope in experiment [4] and in experiment [6] were -0.466 (inactive) and 0.00551 (inactive), respectively. For the same molecule, the NADPH fluorescence slope in experiment [5] is -2.4e-05 (inactive).
As for `O=C(Nc1nnc(C2CCCCC2)s1)c1cccs1`, the cell count in experiment [1] was determined as 511. Also, the inhibition in experiment [1] is -8.1% (inactive); in experiment [3], -77.2% (inactive); in experiment [7] it was -37.9% (inactive); in experiment [8], -113% (inactive). Moreover, in experiment [2], the inhibition of aggregation is -2.9% (inactive). For the same molecule, the nuclei count in experiment [2] came out at 108%; in experiment [3], 121%. For the same molecule, the fluorescence slope was -0.437 (inactive) in experiment [4] and 0.00416 (inactive) in experiment [6]. Also, in experiment [5], the NADPH fluorescence slope is -2.3e-05 (inactive).
Regarding `Cc1ccc2cc(C#N)c(N3CCCC3)nc2c1C`, the cell count in experiment [1] turned out to be 360. The inhibition was 4.8% (inactive) in experiment [1], -49.6% (inactive) in experiment [3], 13.3% (inactive) in experiment [7] and -29.1% (inactive) in experiment [8]. Moreover, in experiment [2], the inhibition of aggregation was 10% (inactive). Besides, the nuclei count in experiment [2] came out at 111%; in experiment [3] it was 110%. Moreover, the values for the fluorescence slope in experiment [4] and in experiment [6] were -0.195 (inactive) and 0.00646 (inactive), respectively. Further, in experiment [5], the NADPH fluorescence slope is -2.2e-05 (inactive).
Turning to `CCOC(=O)C(C)Sc1nc2c(cnn2-c2ccc(C)cc2)c(=O)[nH]1` (stereo not drawn), in experiment [1], the cell count was 239. The inhibition is -1.3% (inactive) in experiment [1], 11.9% (inactive) in experiment [3], 6.58% (inactive) in experiment [7] and 8.01% (inactive) in experiment [8]. Also, the inhibition of aggregation in experiment [2] was 6.8% (inactive). Further, the nuclei count in experiment [2] is 102%; in experiment [3] it was 110%. Moreover, the fluorescence slope in experiment [4] is -0.503 (inactive); in experiment [6], 0.00678 (inactive). Further, the NADPH fluorescence slope in experiment [5] was 8.8e-05 (inactive).
With `CCCN(CCC)c1nc2ccccc2n2c(C)nnc12`, the cell count in experiment [1] was 460. Moreover, the inhibition in experiment [1] is 6.5% (inactive); in experiment [3] it was -77.3% (inactive); in experiment [7], 11.6% (inactive); in experiment [8], 11.3% (inactive). In experiment [2], the inhibition of aggregation is -1.5% (inactive). Besides, the nuclei count in experiment [2] is 76.7%; in experiment [3], 102%. In addition, the fluorescence slope in experiment [4] was -0.461 (inactive); in experiment [6], 0.00414 (inactive). Also, the NADPH fluorescence slope in experiment [5] is -3.2e-05 (inactive).
On to `Cc1ccc(C)c(-c2nc3cc(N)ccc3o2)c1`, for which, in experiment [1], the cell count stood at 407. Moreover, the inhibition in experiment [1] was 12.5% (inactive); in experiment [3], -435% (inactive); in experiment [7], 4.93% (inactive); in experiment [8], 1.69% (inactive). Further, the inhibition of aggregation in experiment [2] was 20.6% (inactive). The nuclei count amounted to 97.9% in experiment [2] and 124% in experiment [3]. The figures for the fluorescence slope in experiment [4] and in experiment [6] were -0.0313 (active) and 0.00545 (inactive), respectively. In addition, the NADPH fluorescence slope in experiment [5] was -3e-06 (inactive).
Take `CCCCN(CCCC)CCCNC(=O)CC1Oc2ccc(C)cc2NC1=O` (stereo not drawn): the cell count in experiment [1] was 618. The inhibition was -18.4% (inactive) in experiment [1], -6.4% (inactive) in experiment [3], 17.2% (inactive) in experiment [7] and 23.7% (inactive) in experiment [8]. The inhibition of aggregation in experiment [2] is 4.4% (inactive). Also, the nuclei count in experiment [2] amounted to 110%; in experiment [3], 92.1%. The figures for the fluorescence slope in experiment [4] and in experiment [6] were -0.242 (inactive) and 0.00528 (inactive), respectively. In addition, the NADPH fluorescence slope in experiment [5] was -7e-06 (inactive).
As to `COc1ccccc1NC(=O)C1CC(=O)N(c2ccc(F)cc2)C1` (stereo not drawn), in experiment [1], the cell count was 402. The inhibition in experiment [1] is 4.5% (inactive); in experiment [3] it was -46.4% (inactive); in experiment [7], -15.4% (inactive); in experiment [8], -26.4% (inactive). The inhibition of aggregation in experiment [2] is 13.8% (inactive). In addition, the nuclei count in experiment [2] came to 101%; in experiment [3], 110%. The results for the fluorescence slope in experiment [4] and in experiment [6] were -0.583 (inactive) and 0.00373 (inactive), respectively. Also, the NADPH fluorescence slope in experiment [5] was -9.7e-05 (inactive).
Take `COc1cc(OC)cc(C(=O)NCCN2CCOCC2)c1`: in experiment [1], the cell count turned out to be 633. For the same molecule, the inhibition is -11.2% (inactive) in experiment [1], -24.5% (inactive) in experiment [3], 7.36% (inactive) in experiment [7] and 9.91% (inactive) in experiment [8]. Besides, the inhibition of aggregation in experiment [2] is -0.4% (inactive). Moreover, the nuclei count amounted to 94.3% in experiment [2] and 108% in experiment [3]. Moreover, the fluorescence slope was -0.573 (inactive) in experiment [4] and 0.00526 (inactive) in experiment [6]. Moreover, in experiment [5], the NADPH fluorescence slope was 1.5e-05 (inactive).
Regarding `CCn1c(SCC(=O)Nc2ccc(C(C)=O)cc2)nc2ccccc21`, the cell count in experiment [1] stood at 227. Also, the inhibition in experiment [1] was 14.4% (inactive); in experiment [3] it was -2.2% (inactive); in experiment [7] it was -13% (inactive); in experiment [8], -19.9% (inactive). Moreover, the inhibition of aggregation in experiment [2] was -7.2% (inactive). The results for the nuclei count in experiment [2] and in experiment [3] were 101% and 98.3%, respectively. For the same molecule, the fluorescence slope was -0.453 (inactive) in experiment [4] and 0.00502 (inactive) in experiment [6]. Further, in experiment [5], the NADPH fluorescence slope is -0.000344 (inactive).
`COc1cccc(C(=O)Nc2cc(NC(=O)c3ccco3)ccc2OC)c1`: in experiment [1], the cell count came out at 406. For the same molecule, the inhibition is 10.9% (inactive) in experiment [1], 17.3% (inactive) in experiment [3], 19.4% (inactive) in experiment [7] and 4.19% (inactive) in experiment [8]. Besides, in experiment [2], the inhibition of aggregation is 24.4% (inactive). In addition, the nuclei count was 88.1% in experiment [2] and 98.6% in experiment [3]. In addition, the fluorescence slope in experiment [4] was -0.572 (inactive); in experiment [6] it was 0.00583 (inactive). The NADPH fluorescence slope in experiment [5] is -3.4e-05 (inactive).
